The structures appear in SMILES notation. About 900 (0.69%) of roughly 130,000 compounds were called active.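 Rule for the calls: active = inhibition above a set limit, placed 3 SD over the median of all compounds (cut at about 26% in these data); inactive = the rest.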 The entries come from a sample that favours actives as a whole.

Among the data in PubChem BioAssay AID775 (SRMLSC, 2007) are inhibition of the nicotinamide effect values, retold here.

The experiment is described as follows: rescue of nicotinamide-shortened yeast lifespan – S. cerevisiae, OD615, primary screen (AID 775).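 Note: 0% = nicotinamide-treated wells and 100% = cells grown without nicotinamide.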 The conditions noted are these: S. cerevisiae growth with nicotinamide, at 10 µM, stronger effect = higher value, deaD strain in restrictive glucose medium. The method in brief: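 Assay system: engineered S. cerevisiae DeaD replicative-lifespan strain, galactose-grown log-phase cells; medium: restrictive CSMM-D dextrose medium; also added: nicotinamide, 1.5 mM, co-present with compound; schedule: 48 h compound exposure at 30 °C, humidified; detection: absorbance at 615 nm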
In the case of `CC(=C1C(=O)c2ccccc2C1=O)N1CCN(CCN=Cc2c(O)n(C)c(=O)n(C)c2=O)CC1`, the inhibition of the nicotinamide effect is 26.9% (active). In the case of `CN(C)CC1CCCCC1OC(=O)c1ccc(Cl)c(Cl)c1` (stereo not given), the inhibition of the nicotinamide effect is 2.28% (inactive).

In the case of `CCCCCn1c(=O)c(C(=O)Nc2c(C)n(C)n(-c3ccccc3)c2=O)c(O)c2ccccc21`, the inhibition of the nicotinamide effect is 0.87% (inactive). Turning to `Cc1ccc(-n2c(C)cc(/C=C3\C(=O)NC(=O)N(C)C3=O)c2C)cc1C`, the inhibition of the nicotinamide effect was 4.25% (inactive). In the case of `CN1CCN(C(=S)SCC(=O)Nc2ccc(Cl)cc2C(=O)c2ccccc2)CC1`, the inhibition of the nicotinamide effect is 2.18% (inactive). Under `O=C(CCNS(=O)(=O)c1ccccc1)Nc1ccc(Cl)cc1C(=O)c1ccccc1` stands 0.6% (inactive); under `O=C1NC(=O)N(c2ccc(F)cc2)C(=O)/C1=C/c1ccc2c(c1)CCCN2Cc1ccccc1`, -3.32% (inactive); under `COc1ccc(C(=O)C2CN(C)CC2C(=O)c2ccc(OC)cc2)cc1` (stereo not given), -7.58% (inactive). `CC(C(=O)Nc1ccc(Cl)cc1Cl)N1CC=C(c2ccccc2)CC1` (stereo not given): the inhibition of the nicotinamide effect was -1.28% (inactive). In the case of `COc1ccc(C(=O)CC2C(=O)N(C)C(=O)N(C)C2=O)cc1`, the inhibition of the nicotinamide effect was 31% (active). On to `Cn1c(O)c(C=NCCCC(=O)O)c(=O)n(C)c1=O`, for which the inhibition of the nicotinamide effect was -5.17% (inactive).

For `O=C(N/N=C/c1c(O)n(Cc2ccccc2)c(=O)[nH]c1=O)c1ccccc1`, the inhibition of the nicotinamide effect was -4.35% (inactive). The same measure for `Cc1ccnc(-n2c(C)cc(/C=C3\C(=O)NC(=S)N(C)C3=O)c2C)c1`: 43.7% (active); for `COc1cc(C(c2c(O)c3ccccc3oc2=O)c2c(C)n(C)n(-c3ccccc3)c2=O)ccc1O` (stereo not given): 0.56% (inactive); for `CN(C)C(=O)Oc1cc(=O)n2c3c(cccc13)CCC2`: -0.91% (inactive). In the case of `CNC(=S)N/N=C1\C2CN3CCN(C2)CC1(c1ccccc1)C3`, the inhibition of the nicotinamide effect was 6.05% (inactive).

With `CCCCCn1c(=O)c(C(=O)NCc2ccccn2)c(O)c2ccccc21`, the inhibition of the nicotinamide effect is 36.3% (active). Under `Cc1ccc(-n2c(-c3ccc([N+](=O)[O-])cc3)nc3ccccc3c2=O)cc1` stands 2.14% (inactive); under `C=CCn1c(O)c(/C=N/N2CCOCC2)c(=O)[nH]c1=S`, -2.87% (inactive); under `CC(=NC1CCN(Cc2ccccc2)CC1)c1c(O)n(C)c(=O)n(C)c1=O`, -9.29% (inactive).
